Measurements from ChEMBL document CHEMBL2331476, “A novel semisynthetic flavonoid 7-O-galloyltaxifolin upregulates heme oxygenase-1 in RAW264.7 cells via MAPK/Nrf2 pathway” (J Med Chem, 2013).
Active and inactive are the calls of the source. No cut-off for these calls is given here.

What was measured:
[1] = target: T1, Nuclear factor erythroid 2-related factor 2 (Mus musculus) (UniProt Q60795); assay: Activation of Nrf2 in mouse RAW264.7 cells assessed as induction of Hmox1 mRNA expression at 50 uM after 6 hrs by real-time PCR analysis in presence of SP600125; assay type: cell-based
T1 sequence (whole entry): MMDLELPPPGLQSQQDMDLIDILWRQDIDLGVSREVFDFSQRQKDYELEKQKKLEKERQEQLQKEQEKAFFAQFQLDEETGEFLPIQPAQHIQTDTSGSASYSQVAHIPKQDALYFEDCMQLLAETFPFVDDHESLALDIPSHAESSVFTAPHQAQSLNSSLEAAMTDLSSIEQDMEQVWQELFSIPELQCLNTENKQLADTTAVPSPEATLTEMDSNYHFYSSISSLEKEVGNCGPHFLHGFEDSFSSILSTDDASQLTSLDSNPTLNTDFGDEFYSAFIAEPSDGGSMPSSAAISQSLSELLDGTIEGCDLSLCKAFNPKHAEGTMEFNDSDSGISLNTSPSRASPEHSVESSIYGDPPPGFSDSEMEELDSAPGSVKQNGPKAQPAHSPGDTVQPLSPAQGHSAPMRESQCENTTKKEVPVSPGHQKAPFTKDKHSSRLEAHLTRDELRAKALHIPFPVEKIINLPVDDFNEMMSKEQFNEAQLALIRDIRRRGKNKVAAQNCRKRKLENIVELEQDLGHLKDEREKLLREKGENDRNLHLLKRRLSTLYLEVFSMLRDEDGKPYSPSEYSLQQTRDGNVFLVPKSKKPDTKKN
In short: (§1)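 Pretreatment 30 min with 0.1% DMSO, 15 μM PD98059, 15 μM SB203580 or 30 μM SP600125, then 50 μM agent for 6 h in serum-free medium. Hmox1 mRNA by TaqMan qPCR normalized to Gapdh, given as percent of agent-induced expression; mean ± SD of three experiments.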

RAW264.7 [2] = assay: Induction of ROS generation in mouse RAW264.7 cells at 10 to 50 uM after 2 hrs by flow cytometric analysis; assay type: functional, cell-based
In short: (§2)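 Serum-starved RAW264.7 cells treated 2 h at 10-50 μM; 100 μM TBHP for 30 min as positive control. Medium replaced, cells loaded with 10 μM carboxy-H₂DCFDA for 15 min at 37 °C. Flow cytometry (488 nm excitation, 525 nm emission, 10,000 events) gave percentage of cells with raised ROS; mean ± SD of three experiments.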

[3] = target: Mitogen-activated protein kinase 1 and 3 (ERK2 and ERK1) (Mus musculus) (UniProt P63085+Q63844); assay: Activation of ERK1/2 in mouse RAW264.7 cells assessed as phosphorylation at 50 uM up to 3 hrs by Western blotting analysis; assay type: cell-based
In short: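 RAW264.7 cells (passage 5-25) seeded at 1 × 10⁵ cells/cm², serum-starved overnight, then exposed in serum-free medium for 30 min to 3 h; 0.1% DMSO vehicle; 75 ng/mL EGF for 30 min as positive control. Whole-cell lysates (20 μg/lane) on 10% SDS-PAGE, blotted for phospho-ERK1 (Thr202/Tyr204), phospho-ERK2 (Thr185/Tyr187) and total ERK1/2, chemiluminescent detection.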

[4] = target: T1, Nuclear factor erythroid 2-related factor 2 (Mus musculus); assay: Activation of Nrf2 in mouse RAW264.7 cells assessed as cytosolic accumulation at 50 uM after 2 hrs by Western blotting analysis; assay type: cell-based
In short: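 Serum-starved RAW264.7 cells treated 30 min to 3 h (10-50 μM for 3 h, or 50 μM time course); 0.1% DMSO control, 50 μM quercetin positive control. Cytosolic fraction from hypotonic HEPES pH 7.9 buffer with 0.1% NP-40; nuclear fraction by 420 mM NaCl extraction. 30 μg/lane blotted for Nrf2 and actin; Nrf2/actin densitometry, mean of three experiments.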

[5] = target: T1, Nuclear factor erythroid 2-related factor 2 (Mus musculus); assay: Activation of Nrf2 in mouse RAW264.7 cells assessed as upregulation of HO1 protein expression at 10 uM after 6 hrs by Western blotting analysis; assay type: cell-based
In short: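 HO-1 protein in whole-cell lysates (20 μg/lane) of serum-starved RAW264.7 cells after 6 h at 10-50 μM or 50 μM for 1-6 h in serum-free medium, 0.1% DMSO control. Chemiluminescent Western blot; HO-1 densitometry normalized to actin, mean of three experiments.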

[6] = target: T1, Nuclear factor erythroid 2-related factor 2 (Mus musculus); assay: Activation of Nrf2 in mouse RAW264.7 cells assessed as reduction of KEAP1 protein level at 50 uM after 1 to 6 hr by Western blotting analysis; assay type: cell-based; details: TDE = time-dependent effect
In short: (§3)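 Whole-cell lysates (20 μg/lane) from serum-starved RAW264.7 cells given 10-50 μM for 6 h or 50 μM for 1-6 h in serum-free medium, 0.1% DMSO vehicle. Keap1 and actin detected by chemiluminescent Western blot; Keap1 band intensity normalized to actin, mean of three experiments.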

[7] = target: T1, Nuclear factor erythroid 2-related factor 2 (Mus musculus); assay: Activation of Nrf2 in mouse RAW264.7 cells assessed as nuclear accumulation at 50 uM after 3 hrs by Western blotting analysis; assay type: cell-based
In short: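 RAW264.7 cells (passage 5−25) seeded at 1 × 10⁵ cells/cm², switched to serum-free medium after 8 h, left overnight, then treated 3 h in serum-free medium; 0.1% DMSO vehicle control. Cells were swollen in hypotonic HEPES/NP-40 buffer for the cytosolic fraction and nuclei extracted in high-salt buffer. Blots loaded 30 μg/lane, Nrf2 densitometry normalized to actin, mean of three experiments.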

[8] = target: T1, Nuclear factor erythroid 2-related factor 2 (Mus musculus); assay: Activation of Nrf2 in mouse RAW264.7 cells assessed as upregulation of Hmox1 gene expression at 10 to 50 uM after 6 hrs by real-time PCR analysis relative to GAPDH mRNA expression; assay type: cell-based
In short: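 RAW264.7 cells treated 6 h in serum-free medium, 0.1% DMSO control. Total RNA (2 μg) reverse transcribed; TaqMan qPCR for Hmox1 and Gapdh, 40 cycles. Relative expression by 2^−ΔΔCT, normalized to Gapdh; mean ± SD of three experiments.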

RAW264.7 [9] = assay: Drug uptake in mouse RAW264.7 cells at 50 uM after 10 mins; assay type: ADME, cell-based; details: raw264.7, 10 min
In short: (§4)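 Cells given 50 μM for up to 6 h, then scraped, washed twice in PBS and sonicated in methanol with 5% acetic acid. Supernatant analysed by UPLC on a phenyl column (water/1% acetic acid/methanol to methanol gradient, 35 °C) with negative ESI-QqTOF MS. Contents expressed as nmol per 10⁶ cells.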

[10] = target: T1, Nuclear factor erythroid 2-related factor 2 (Mus musculus); assay: Activation of Nrf2 in mouse RAW264.7 cells assessed as reduction of KEAP1 protein level at 50 uM after 3 hrs by Western blotting analysis; assay type: cell-based; in short: as §3
RAW264.7 [11] = assay: Induction of ROS generation in mouse RAW264.7 cells at 50 uM after 2 hrs by flow cytometric analysis; assay type: functional; in short: as §2
RAW264.7 [12] = assay: Stability in mouse RAW264.7 cells assessed as gallic acid level at 50 uM after 6 hrs by HPLC/MS analysis; assay type: ADME, cell-based; details: raw264.7, 6 h
RAW264.7 [13] = assay: Drug metabolism in mouse RAW264.7 cells assessed as 7-O-galloylquercetin level at 50 uM after 6 hrs by HPLC/ESI-QqTOF/MS analysis; assay type: ADME, cell-based; details: raw264.7, 6 h; in short: as §4
[14] = target: T1, Nuclear factor erythroid 2-related factor 2 (Mus musculus); assay: Activation of Nrf2 in mouse RAW264.7 cells assessed as induction of Hmox1 mRNA expression at 50 uM after 6 hrs by real-time PCR analysis in presence of PD98059; assay type: cell-based; in short: as §1

Sequence of Mitogen-activated protein kinase 1 and 3 (ERK2 and ERK1) (Mus musculus) (P63085 whole entry, looked up): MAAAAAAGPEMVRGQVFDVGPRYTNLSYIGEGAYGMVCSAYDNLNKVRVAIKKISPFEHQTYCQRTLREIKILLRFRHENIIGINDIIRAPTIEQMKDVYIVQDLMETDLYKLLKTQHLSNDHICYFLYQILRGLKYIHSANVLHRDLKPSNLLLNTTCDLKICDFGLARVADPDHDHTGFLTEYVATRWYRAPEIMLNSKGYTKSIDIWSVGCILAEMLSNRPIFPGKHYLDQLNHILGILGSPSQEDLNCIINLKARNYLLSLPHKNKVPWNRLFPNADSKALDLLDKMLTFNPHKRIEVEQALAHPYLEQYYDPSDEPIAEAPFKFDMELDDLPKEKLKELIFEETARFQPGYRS
Sequence of Mitogen-activated protein kinase 1 and 3 (ERK2 and ERK1) (Mus musculus) (Q63844 whole entry, looked up): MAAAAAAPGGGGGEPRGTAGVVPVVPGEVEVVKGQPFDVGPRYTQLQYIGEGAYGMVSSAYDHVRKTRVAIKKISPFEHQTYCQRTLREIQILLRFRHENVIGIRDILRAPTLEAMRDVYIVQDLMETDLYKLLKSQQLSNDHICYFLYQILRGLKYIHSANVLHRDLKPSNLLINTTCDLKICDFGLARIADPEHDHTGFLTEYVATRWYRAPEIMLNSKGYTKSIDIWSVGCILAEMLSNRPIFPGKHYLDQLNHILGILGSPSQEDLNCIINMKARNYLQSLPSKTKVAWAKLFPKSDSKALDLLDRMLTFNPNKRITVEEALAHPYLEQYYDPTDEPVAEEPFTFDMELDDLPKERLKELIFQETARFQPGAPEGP

## O=C(Oc1cc(O)c2c(c1)O[C@H](c1ccc(O)c(O)c1)[C@@H](O)C2=O)c1cc(O)c(O)c(O)c1
[1]
  Activity: 90%
RAW264.7 [2]
  Activity: Active
[3]
  Activity: inactive
[4]
  Activity: Active
[5]
  fold change (FC): 1.1
[6]
  Activity: tde
[7]
  Activity: Active
[8]
  Activity: Dose-dependent effect
RAW264.7 [9]
  Drug uptake: 85%
[10]
  Activity: Active
RAW264.7 [11]
  Activity: 29%
RAW264.7 [12]
  Stability: Stable
RAW264.7 [13]
  Drug metabolism: Active
[14]
  Activity: inactive
